The text below walks through data of ChEMBL document CHEMBL1135838, “alpha(1)-Adrenoceptor agonists: the identification of novel alpha(1A )subtype selective 2'-heteroaryl-2-(phenoxymethyl)imidazolines” (Bioorg Med Chem Lett, 2002).

The first test has as its target T1, Alpha-1D adrenergic receptor (Homo sapiens) (UniProt P25100).
T1 sequence (whole entry): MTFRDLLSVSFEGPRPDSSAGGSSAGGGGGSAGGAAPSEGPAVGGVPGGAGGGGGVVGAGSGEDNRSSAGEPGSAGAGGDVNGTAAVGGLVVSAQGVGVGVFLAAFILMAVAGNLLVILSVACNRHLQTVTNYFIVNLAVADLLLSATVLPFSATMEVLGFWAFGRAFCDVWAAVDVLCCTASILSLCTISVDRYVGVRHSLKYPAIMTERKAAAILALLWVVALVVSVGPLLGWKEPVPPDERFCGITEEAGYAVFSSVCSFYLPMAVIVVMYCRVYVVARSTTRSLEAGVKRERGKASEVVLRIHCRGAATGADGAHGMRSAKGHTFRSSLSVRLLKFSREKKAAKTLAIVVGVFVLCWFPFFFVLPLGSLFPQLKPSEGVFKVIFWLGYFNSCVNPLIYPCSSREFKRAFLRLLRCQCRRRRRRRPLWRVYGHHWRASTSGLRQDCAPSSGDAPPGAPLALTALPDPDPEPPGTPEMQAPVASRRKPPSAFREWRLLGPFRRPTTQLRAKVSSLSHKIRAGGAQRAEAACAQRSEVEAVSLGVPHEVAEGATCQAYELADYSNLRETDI
Kind of test: Ability to activate human alpha-1D receptor expressed in rat-1 fibroblasts as calcium mobilization through Gq coupled PLC pathway relative to phenylephrine response. Type of test: functional. The gist of the method:
(§1)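 Rat-1 fibroblasts stably expressing cloned human α1A (clone #137-12), α1B (clone #37-11) or α1D (clone #16-7) adrenoceptor were loaded with the Calcium Green calcium-sensitive dye. Gq/PLC-coupled calcium mobilization was read on a FLIPR. Eleven-point concentration–response curves, with a top concentration typically 5 μM, were normalized to the 40 μM phenylephrine response to give pEC50 and % efficacy. Values are the mean of ≥2 experiments.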
Turning to `c1ccc(-c2nccs2)c(OCC2=NCCN2)c1`, the Max turned out to be 113%.
Same read-out and setting: in the case of `c1ccc(-c2ccns2)c(OCC2=NCCN2)c1` it was 82%; in that of `c1cncc(-c2ccccc2OCC2=NCCN2)c1`, 38%; in that of `c1c[nH]c(-c2ccccc2OCC2=NCCN2)c1`, 111%.
Turning to `c1ccc(-c2ccccc2NCC2=NCCN2)cc1`, the Max was 20%.
The same measure, in the same setting: next, `c1ccc(-c2ccoc2)c(OCC2=NCCN2)c1`: 126%.
On the same count and under the same terms, next, `c1ccc(-c2ccsc2)c(OCC2=NCCN2)c1`: 120%; `c1csc(-c2ccccc2OCC2=NCCN2)c1`: 93%.

In a further test the target is T2, Alpha-1D adrenergic receptor (Homo sapiens, UniProt P25100).
T2 sequence (P25100 whole entry): T1 sequence (whole entry)
Kind of test: Activation of recombinant human adrenergic, alpha-1D receptor expressed in rat-1 fibroblasts assayed via calcium mobilization through Gq coupled PLC pathway. The class given is functional. The gist of the method: as §1
Consider `c1ccc(-c2ccncn2)c(OCC2=NCCN2)c1`, for which the EC50 is greater than 100000 nM.
On the same count and under the same terms, in the case of `c1ccc(-c2nccs2)c(OCC2=NCCN2)c1` it was 31.6 nM.
Take `c1coc(-c2ccccc2OCC2=NCCN2)c1`: the EC50 was greater than 100000 nM.
In the case of `CCN(CC)C(=O)c1ccccc1OCC1=NCCN1`, the EC50 is greater than 5010 nM.
On to `Cc1ccc(-c2ccccc2OCC2=NCCN2)s1`, for which the EC50 is greater than 100000 nM.
The same measure, in the same setting: in the case of `c1ccc(-c2ccncc2)c(OCC2=NCCN2)c1` it was greater than 100000 nM; in that of `c1ccc(-c2ccns2)c(OCC2=NCCN2)c1`, 25.1 nM; in that of `c1cncc(-c2ccccc2OCC2=NCCN2)c1`, 158 nM.
On the same count and under the same terms, in the case of `c1c[nH]c(-c2ccccc2OCC2=NCCN2)c1` it was 6.31 nM; in that of `c1ccc(-c2ccccc2NCC2=NCCN2)cc1`, 794 nM.
Turning to `c1ccc(-c2ccoc2)c(OCC2=NCCN2)c1`, the EC50 was 5.01 nM.
Consider `c1ccc(-c2ccsc2)c(OCC2=NCCN2)c1`, for which the EC50 is 12.6 nM.
For the molecule `c1csc(-c2ccccc2OCC2=NCCN2)c1`, the EC50 is 15.8 nM.

The next test deals with T2, Alpha-1D adrenergic receptor. Kind of test: Binding affinity of compound towards human Alpha-1D adrenergic receptor expressed in rat-1 fibroblast membranes. Type of test: cell membranes. A digest of the protocol: (§2)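 Radioligand binding was run on membranes from Rat-1 fibroblasts expressing human α1A, α1B or α1D adrenoceptor. Affinity is reported as pIC50 (±SEM), the mean of at least two experiments.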
`c1cncc(-c2ccccc2OCC2=NCCN2)c1`: the IC50 was 257 nM.
Regarding `c1c[nH]c(-c2ccccc2OCC2=NCCN2)c1`, the IC50 is 53.7 nM.

Another test addresses T3, Alpha-1A adrenergic receptor (Homo sapiens, UniProt P35348).
T3 sequence (P35348 whole entry): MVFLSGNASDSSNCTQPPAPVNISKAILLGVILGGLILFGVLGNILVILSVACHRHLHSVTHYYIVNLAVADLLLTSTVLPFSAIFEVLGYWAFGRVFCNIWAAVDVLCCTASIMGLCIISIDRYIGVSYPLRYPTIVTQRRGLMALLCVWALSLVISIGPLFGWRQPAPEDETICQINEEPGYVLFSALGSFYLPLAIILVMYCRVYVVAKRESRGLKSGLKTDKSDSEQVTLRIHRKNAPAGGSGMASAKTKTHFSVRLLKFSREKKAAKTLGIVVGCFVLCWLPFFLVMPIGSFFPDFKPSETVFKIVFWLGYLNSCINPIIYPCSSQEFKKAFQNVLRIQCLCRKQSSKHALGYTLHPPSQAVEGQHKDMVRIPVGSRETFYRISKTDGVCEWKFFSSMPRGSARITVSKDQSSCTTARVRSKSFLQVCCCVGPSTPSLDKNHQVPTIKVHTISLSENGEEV
Kind of test: Binding affinity of compound towards Alpha-1A adrenergic receptor using membranes prepared from Rat-1 fibroblasts expressing human Alpha-1A adrenergic receptor. A digest of the protocol: as §2
`c1cncc(-c2ccccc2OCC2=NCCN2)c1` gave an IC50 of 50.1 nM.
The same measure, in the same setting: next, `c1c[nH]c(-c2ccccc2OCC2=NCCN2)c1`: 32.4 nM.

For the next test, the target named is T4, Alpha-1A adrenergic receptor (Homo sapiens) (UniProt P35348).
T4 sequence (whole entry): T3 sequence (P35348 whole entry)
Kind of test: Ability to activate cloned human alpha-1A receptor expressed in rat-1 fibroblasts via calcium mobilization through Gq coupled PLC pathway expressed as percent of phenylephrine (40 uM) response. The class given is functional. The gist of the method:
as §1
For the molecule `c1ccc(-c2nccs2)c(OCC2=NCCN2)c1`, the Max is 102%.
Same read-out and setting: in the case of `c1coc(-c2ccccc2OCC2=NCCN2)c1` it was 106%; in that of `Cc1ccc(-c2ccccc2OCC2=NCCN2)s1`, 97%; in that of `c1ccc(-c2ccns2)c(OCC2=NCCN2)c1`, 99%.
Same read-out and setting: in the case of `c1cncc(-c2ccccc2OCC2=NCCN2)c1` it was 109%; in that of `c1c[nH]c(-c2ccccc2OCC2=NCCN2)c1`, 99%.
On the same count and under the same terms, next, `c1ccc(-c2ccccc2NCC2=NCCN2)cc1`: 101%.
On to `c1ccc(-c2ccoc2)c(OCC2=NCCN2)c1`, for which the Max stood at 104%.
Regarding `c1ccc(-c2ccsc2)c(OCC2=NCCN2)c1`, the Max was 98%.
The same measure, in the same setting: in the case of `c1csc(-c2ccccc2OCC2=NCCN2)c1` it was 101%.

A further test addresses T3, Alpha-1A adrenergic receptor. Kind of test: Activation of recombinant human adrenergic,alpha-1A receptor expressed in rat-1 fibroblasts determined via calcium mobilization through Gq coupled PLC pathway. The class given is functional. The gist of the method:
as §1
With `c1ccc(-c2ccncn2)c(OCC2=NCCN2)c1`, the EC50 is greater than 100000 nM.
The same measure, in the same setting: in the case of `c1ccc(-c2nccs2)c(OCC2=NCCN2)c1` it was 2.51 nM; in that of `c1coc(-c2ccccc2OCC2=NCCN2)c1`, 1.26 nM.
Same read-out and setting: in the case of `CCN(CC)C(=O)c1ccccc1OCC1=NCCN1` it was greater than 5010 nM; in that of `Cc1ccc(-c2ccccc2OCC2=NCCN2)s1`, 25.1 nM; in that of `c1ccc(-c2ccncc2)c(OCC2=NCCN2)c1`, greater than 100000 nM.
Still for that read-out and setting: next, `c1ccc(-c2ccns2)c(OCC2=NCCN2)c1`: 5.01 nM.
Take `c1cncc(-c2ccccc2OCC2=NCCN2)c1`: the EC50 was 2 nM.
For the molecule `c1c[nH]c(-c2ccccc2OCC2=NCCN2)c1`, the EC50 was 1.26 nM.
On the same count and under the same terms, next, `c1ccc(-c2ccccc2NCC2=NCCN2)cc1`: 7.94 nM.
On to `c1ccc(-c2ccoc2)c(OCC2=NCCN2)c1`, for which the half-maximal effective concentration (EC50) was 0.501 nM.
On the same count and under the same terms, in the case of `c1ccc(-c2ccsc2)c(OCC2=NCCN2)c1` it was 0.251 nM.
On the same count and under the same terms, next, `c1csc(-c2ccccc2OCC2=NCCN2)c1`: 1 nM.

A further test concerns the target T5, Alpha-1B adrenergic receptor (Homo sapiens, UniProt P35368).
T5 sequence (P35368 whole entry): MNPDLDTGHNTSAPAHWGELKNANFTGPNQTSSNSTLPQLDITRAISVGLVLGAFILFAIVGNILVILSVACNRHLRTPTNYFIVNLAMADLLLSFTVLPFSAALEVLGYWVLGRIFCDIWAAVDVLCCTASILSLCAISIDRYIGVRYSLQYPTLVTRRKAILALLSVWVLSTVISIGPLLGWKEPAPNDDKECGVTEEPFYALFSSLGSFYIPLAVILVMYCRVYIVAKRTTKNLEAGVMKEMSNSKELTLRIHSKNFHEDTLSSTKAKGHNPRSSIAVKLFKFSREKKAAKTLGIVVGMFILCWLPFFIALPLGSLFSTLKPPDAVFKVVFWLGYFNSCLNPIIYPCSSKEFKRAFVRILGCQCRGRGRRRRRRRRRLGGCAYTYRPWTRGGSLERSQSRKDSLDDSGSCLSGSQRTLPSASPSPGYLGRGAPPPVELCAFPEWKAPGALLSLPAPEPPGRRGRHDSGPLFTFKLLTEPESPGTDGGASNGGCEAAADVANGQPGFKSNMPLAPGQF
Kind of test: Activation of recombinant human adrenergic, alpha-1B receptor expressed in rat-1 fibroblasts determined via calcium mobilization through Gq coupled PLC pathway. The class given is functional. A digest of the protocol:
as §1
`c1ccc(-c2ccncn2)c(OCC2=NCCN2)c1`: the EC50 was greater than 100000 nM.
Still for that read-out and setting: in the case of `c1ccc(-c2nccs2)c(OCC2=NCCN2)c1` it was 20 nM; in that of `c1coc(-c2ccccc2OCC2=NCCN2)c1`, 10 nM.
The same measure, in the same setting: in the case of `CCN(CC)C(=O)c1ccccc1OCC1=NCCN1` it was greater than 5010 nM; in that of `Cc1ccc(-c2ccccc2OCC2=NCCN2)s1`, greater than 100000 nM; in that of `c1ccc(-c2ccncc2)c(OCC2=NCCN2)c1`, greater than 100000 nM.
With `c1ccc(-c2ccns2)c(OCC2=NCCN2)c1`, the EC50 was 12.6 nM.
The same measure, in the same setting: next, `c1cncc(-c2ccccc2OCC2=NCCN2)c1`: 79.4 nM; `c1c[nH]c(-c2ccccc2OCC2=NCCN2)c1`: 1 nM; `c1ccc(-c2ccccc2NCC2=NCCN2)cc1`: greater than 100000 nM.
On the same count and under the same terms, next, `c1ccc(-c2ccoc2)c(OCC2=NCCN2)c1`: 5.01 nM; `c1ccc(-c2ccsc2)c(OCC2=NCCN2)c1`: 15.8 nM; `c1csc(-c2ccccc2OCC2=NCCN2)c1`: 3.98 nM.

The next test addresses T5, Alpha-1B adrenergic receptor. Kind of test: Binding affinity of compound towards human Alpha-1B adrenergic receptor expressed in rat fibroblast membranes. The class given is cell membranes, Membrane. A digest of the protocol: as §2
On to `c1cncc(-c2ccccc2OCC2=NCCN2)c1`, for which the IC50 is 1290 nM.
Take `c1c[nH]c(-c2ccccc2OCC2=NCCN2)c1`: the IC50 was 269 nM.

The target in the next test is T6, Alpha-1B adrenergic receptor (Homo sapiens) (UniProt P35368).
T6 sequence (whole entry): T5 sequence (P35368 whole entry)
The test is described as follows: Activation of human alpha-1B receptor expressed in rat-1 fibroblasts by calcium mobilization of Gq coupled PLC as percent phenylephrine (40 uM) response. The class given is functional. A digest of the protocol:
as §1
For `c1ccc(-c2nccs2)c(OCC2=NCCN2)c1`, the Max turned out to be 100%.
For `c1coc(-c2ccccc2OCC2=NCCN2)c1`, the Max amounted to 110%.
The same measure, in the same setting: next, `c1ccc(-c2ccns2)c(OCC2=NCCN2)c1`: 56%; `c1cncc(-c2ccccc2OCC2=NCCN2)c1`: 111%; `c1c[nH]c(-c2ccccc2OCC2=NCCN2)c1`: 104%.
`c1ccc(-c2ccoc2)c(OCC2=NCCN2)c1`: the Max came to 111%.
`c1ccc(-c2ccsc2)c(OCC2=NCCN2)c1`: the Max came out at 103%.
The same measure, in the same setting: next, `c1csc(-c2ccccc2OCC2=NCCN2)c1`: 112%.
